In ChEMBL document CHEMBL1155362, “Synthesis, characterization and derivatization of some novel types of mono- and bis-imidazolidineiminothiones and imidazolidineiminodithiones with antitumor, antiviral, antibacterial and antifungal activities--part I” (Eur J Med Chem, 2009):

How the values were obtained:
[1] = tested on: Candida albicans; experiment: Antifungal activity against Candida albicans IMRU 3669 at 5 mg/ml by agar disk diffusion assay; format: functional; details: Candida albicans, IMRU 3669; read-out: DIZ
In short: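 Fungi maintained on Czapek's Dox agar; agar well diffusion with 1 cm wells and […] of each concentration (1, 2.5, 5 mg/mL) in DMF; inhibition zone diameter measured.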

[2] = tested on: Hepatovirus A; experiment: Antiviral activity against HAV infected african green monkey Vero cells at 10^-3 dilution of 5 mg/ml by plaque formation assay; format: functional
In short: (§1)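 Compound dilutions prepared from a 5 mg/mL DMSO stock, using the maximum non-toxic dilution for Vero cells over 3 days; 0.1 mL virus (10³) mixed with 0.1 mL compound for 1 h at room temperature; mixture inoculated onto washed Vero monolayers in 12-well plates and adsorbed at 37 °C; 2× MEM/agarose overlay applied; read-out % reduction in plaque count versus untreated virus control.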

[3] = tested on: Human alphaherpesvirus 1; experiment: Antiviral activity against HSV1 infected african green monkey Vero cells at 10^-3 dilution of 5 mg/ml by plaque formation assay; format: functional; in short: as §1
[4] = tested on: Coxsackievirus B4; experiment: Antiviral activity against Coxsackievirus B4 infected african green monkey Vero cells at 10^-3 dilution of 5 mg/ml by plaque formation assay; format: functional; in short: as §1
[5] = tested on: Escherichia coli; experiment: Antibacterial activity against Escherichia coli NCTC 10416 at 5 mg/ml by agar disk diffusion assay; format: functional; details: read-out: DIZ
[6] = tested on: Salmonella typhi; experiment: Antibacterial activity against Salmonella typhi NCIMB 9331 at 5 mg/ml by agar disk diffusion assay; format: functional, Salmonella enterica subsp. enterica serovar Typhi; details: Salmonella enterica, read-out: DIZ
[7] = tested on: Bacillus subtilis; experiment: Antibacterial activity against Bacillus subtilis NCTC 1040 at 5 mg/ml by agar disk diffusion assay; format: functional; details: read-out: DIZ
[8] = tested on: Staphylococcus aureus; experiment: Antibacterial activity against Staphylococcus aureus NCTC 7447 at 5 mg/ml by agar disk diffusion assay; format: functional; details: read-out: DIZ

N=C1C(=S)N(c2ccc(I)cc2)C(=O)N1c1ccc2c(c1)Cc1ccccc1-2 showed a zone of inhibition at 5000 µg/mL [1] of 13 mm, an Activity [2] of 50% and an Activity [3] of 70%. The Activity [4] was 50%, the zone of inhibition at 5000 µg/mL [5] was 15 mm and the zone of inhibition at 5000 µg/mL [6] was 17 mm. The zone of inhibition at 5000 µg/mL [7] was 13.5 mm and the zone of inhibition at 5000 µg/mL [8] was 13.5 mm.
